This is a sample that favours compounds with a hit; in the whole collection about 1.3% have one here.
C-LANA FP – inhibitors of KSHV LANA C-terminal domain DNA binding | MBP-C-LANA/FAM-LBS DNA binding, fluorescence polarization | inhibition, % at 9 µM | 340,000 compounds, 0.078% hits;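 active = highest replicate inhibition at or above 60% at 9 µM, even if other replicates fall short; inactive = all replicates below 60% inhibition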;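 note: 0% = neutral control wells and 100% = 4 µM acridine orange control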
CAL PDZ FP-1 – inhibitors of human CAL PDZ peptide binding; Q9HD26; purified CAL PDZ, TMR-peptide fluorescence polarization, 1 h; inhibition, % at 20 µM; 330,000 compounds, 0.02% hits; AID 504414;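 active = highest replicate inhibition of at least 40%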;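 note: plate controls were DMSO neutral control wells for no effect and unlabeled competitor peptide control wells for full effect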
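Test system: purified CerCALP PDZ construct; Compound dosing: one concentration, 20 µM compound; Also added: TMR-labelled reporter peptide T*-PRC34 bound in PDZ groove; Read-out: inhibition from polarization loss; Controls: unlabelled peptide and DMSO controls; Signal: FP readout, S and P plane fluorescence; Incubation: 1 h at RT.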
cardiac RTF act – increases calcium sensitivity of human cardiac regulated thin filaments; AID 493008; activation, % at 7.2 µM; P19429+P45379; 340,000 compounds, 0.24% hits; IANBD-labeled TnC RTF fluorescence at EC20 calcium; 0% EC20 calcium, 100% full calcium;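 active = activation above the mean over all tested compounds plus 3 SD, cut at about 30% in these data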;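 note: rise in fluorescence read as greater calcium sensitivity of cardiac thin filaments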
CAL PDZ FP-2 – CAL PDZ (human) peptide binding inhibition | 300,000 compounds, 0.92% hits | Q9HD26 | inhibition, % at 24.9 µM | purified CAL PDZ, TMR-peptide fluorescence polarization, 1 h | AID 602252;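 active = mean inhibition of at least 30% with at least half of replicates also reaching 30%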;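 note: 0% = DMSO neutral control and 100% = excess unlabeled competitor peptide PRC23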
RTF Ca sens inh – cardiac RTF calcium desensitization | P19429+P45379 | IANBD-labeled cardiac RTF, Ca2+ fluorescence | inhibition, % at 7.15 µM | 340,000 compounds, 0.12% hits | AID 493244;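 active = inhibition above the mean inhibition of all tested compounds plus 3 SD, cut at about 17% in these data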;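 note: assay run at fixed EC70 calcium of 1.6 mM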
Keap1-Nrf2 PPI – Keap1-Nrf2 (human) interaction inhibition | Q14145 | Keap1 Kelch-Nrf2 peptide fluorescence polarization, 1536-well | inhibition, % at 9.4 µM | 340,000 compounds, 0.15% hits; in the data active = inhibition above about 12%;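 note: human Keap1 Kelch domain with fluorescein labeled Nrf2 9mer peptide probe; 0% = neutral control wells and 100% = peptide positive control; higher means more block of Keap1 binding to Nrf2 peptide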
Target sequence (Q14145 whole entry, looked up, the tested form may be a part): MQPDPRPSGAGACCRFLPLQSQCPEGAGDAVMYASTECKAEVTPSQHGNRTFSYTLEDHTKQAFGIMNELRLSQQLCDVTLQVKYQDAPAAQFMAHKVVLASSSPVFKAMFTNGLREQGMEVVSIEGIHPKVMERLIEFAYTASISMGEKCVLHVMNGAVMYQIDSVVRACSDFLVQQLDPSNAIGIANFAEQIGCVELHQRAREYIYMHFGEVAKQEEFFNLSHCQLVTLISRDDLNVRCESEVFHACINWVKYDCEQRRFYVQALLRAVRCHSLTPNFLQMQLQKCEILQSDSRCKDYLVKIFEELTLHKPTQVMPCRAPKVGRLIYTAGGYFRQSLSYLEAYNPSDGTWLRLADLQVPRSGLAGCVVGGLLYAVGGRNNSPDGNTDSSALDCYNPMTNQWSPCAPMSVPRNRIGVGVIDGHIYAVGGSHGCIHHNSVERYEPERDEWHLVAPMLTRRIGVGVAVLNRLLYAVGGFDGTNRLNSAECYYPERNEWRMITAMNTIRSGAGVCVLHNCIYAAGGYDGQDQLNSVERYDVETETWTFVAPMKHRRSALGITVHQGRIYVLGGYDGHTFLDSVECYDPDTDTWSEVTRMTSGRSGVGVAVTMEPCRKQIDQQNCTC
The depositor's hits bear a star; i = inactive; . = no result given; + = active, no number.

SMILES	C-LANA FP	CAL PDZ FP-1	cardiac RTF act	CAL PDZ FP-2	RTF Ca sens inh	Keap1-Nrf2 PPI
N#C/C(=C/c1ccc(N2CCCCC2)o1)C(=O)Nc1ccc2ccccc2c1	-1.9	0.1	166.0*	-0.4	-199.8	-26.8
COc1ccccc1N1CCN(c2nnc(-c3ccc(F)cc3)c3ccccc23)CC1	4.1	0.5	-2.3	-2.2	0.6	-0.1
C=CCNc1oc(C2CCCC2)nc1C#N	1.1	-0.8	-1.6	-5.0	-13.3	-5.7
Cc1sc2nc(C)n(/N=C/c3ccccc3O)c(=O)c2c1C	-1.2	0.4	-2.4	-0.6	1.3	-1.2
COc1ccccc1OCC(=O)N1CCCC(Nc2cccc(F)c2)C1 (centres undefined)	-2.8	-0.5	-3.1	.	-2.4	6.1
CCCn1nc(NS(=O)(=O)c2ccccc2)c2cc3ccccc3nc21	0.4	-1.0	3.5	58.4*	-1.3	2.0
O=C(NCCCn1ccnc1)c1ccc(-c2cccc(Cl)c2Cl)o1	-0.1	-2.6	-0.9	.	-2.5	-6.4
COc1ccccc1OCC(=O)N1CCCC(Nc2ccc(F)c(F)c2)C1 (centres undefined)	-0.9	-0.6	6.6	+	-5.7	0.7
COc1ccc(CCn2nc(C)c([N+](=O)[O-])c2C)cc1	2.3	0.6	-3.9	37.9*	1.0	-1.0
O=c1ccc2c(-c3ccccc3)c3ccc(O)cc3oc-2c1	141.8*	.	+	-11.4	i	97.6*
O=c1nccc(NCc2ccco2)[nH]1	-0.6	-1.2	4.0	-6.4	-1.0	-2.7
CCCN(CCC)CC(C)(C)NS(=O)(=O)c1ccc(Cl)cc1	-1.9	-0.5	-0.4	69.8*	-2.7	-5.0
CC(=O)NC(=S)Nc1ccc(NC(=S)NC(=O)/C=C/c2ccco2)cc1	1.3	-0.3	0.7	-7.1	2.7	-2.7
COc1ccc(C2CC(=O)c3c(C)nc(N4CCN(c5ccccc5)CC4)nc3C2)cc1 (centres undefined)	1.0	-0.8	7.4	37.8*	-7.7	-1.7
COc1cccc(N2CCN(C(=O)CN3C(=O)NC(C)(c4ccc5ccccc5c4)C3=O)CC2)c1 (centres undefined)	-0.1	-2.5	-2.9	-3.7	-11.3	-3.5
Oc1sc(C=Nc2ccccc2)c2ccccc12	2.2	-1.3	75.3*	0.2	-110.9	-11.8
Cc1nc2ccc(Cl)cc2nc(C)/c1=N\O	13.3	-2.6	33.8*	-4.2	3.0	-21.2
O=C(OCC(=O)N1CCc2ccccc2C1)c1cccnc1Cl	-1.1	21.0	-2.8	71.2*	-18.7	-2.5
O=C(N/N=C/c1cccnc1)c1[nH]ncc1Br	0.0	-0.2	2.6	49.4*	-13.4	-1.1
CN1CCC(OC(=O)COc2ccccc2)CC1	-3.7	-0.1	5.0	0.2	6.8	1.2
CC(C)(C)n1ncc2c(=O)n(Cc3ccc(Cl)c(Cl)c3)cnc21	1.8	4.1	1.9	81.5*	10.9	-3.2
O=C1C2C3CC(C(Br)C3Br)C2C(=O)N1c1ccccn1 (centres undefined)	0.1	-0.7	0.7	44.1*	6.5	1.2
CCN(CC)C(=O)C(Oc1ccc(S(=O)(=O)N2CCCC2)cc1[N+](=O)[O-])c1ccccc1 (centres undefined)	-1.1	-3.0	-0.1	0.8	-17.2	-4.3
CC1CCCN(C(=O)CCCNC(=O)c2ccc(Cl)cc2)C1 (centres undefined)	0.3	-0.7	-0.2	.	-10.2	-0.1
Cc1cccc(NC(=S)NCc2ccc3c(c2)OCO3)c1C	0.4	-1.9	3.2	50.1*	1.5	2.1
SMILES	C-LANA FP	CAL PDZ FP-1	cardiac RTF act	CAL PDZ FP-2	RTF Ca sens inh	Keap1-Nrf2 PPI
CCOc1cc(/C=N/n2c(C)nc3sc(C)c(C)c3c2=O)ccc1O	0.7	-0.3	5.5	72.0*	4.1	-2.1
N#CC1=C(N)C(C#N)(C#N)[C@H](c2ccoc2)[C@H]2CN(Cc3ccccc3)CC=C12	26.9	0.3	31.1*	-3.3	-49.7	10.3
CCOc1ccccc1NC(=O)C1CCN(C(=O)Cc2ccccc2)CC1	2.3	8.6	-5.9	56.5*	-2.4	-8.1
CCN1/C(=C/c2ccc3cc(C)ccc3[n+]2CC)Sc2cc(C)ccc21	-9.4	-0.8	50.9*	-0.6	-104.8	-18.8
CN(CC(=O)OCC(=O)NC1CCCC1)S(=O)(=O)c1ccc(Cl)cc1	0.2	-0.6	-3.7	-6.0	1.7	-2.5
COc1ccc(C)cc1NC(=O)CC1COc2ccccc2O1 (centres undefined)	-1.0	-1.4	67.1*	-0.9	-13.9	-1.2
O=C(c1ccc2nccnc2c1)N1CCCC(Nc2ccc(F)c(F)c2)C1 (centres undefined)	-0.9	-0.8	-2.5	51.3*	-4.0	1.4
N#C/C(=C\c1ccc(N2CCOCC2)o1)c1ccccc1	-1.4	0.1	2.6	-4.5	-1.6	-11.9
O=C(CSc1nc(C(F)(F)F)cc(=O)[nH]1)NCc1ccc2c(c1)OCO2	-0.6	-1.9	0.0	-3.5	-5.0	2.3
CC(C)(C)OC(=O)n1cc(C(=O)c2ccccc2O)cn1	0.8	-0.7	-5.0	70.3*	1.7	0.3
CC1CCCCN1C(=O)COc1ccc(F)cc1 (centres undefined)	0.1	-1.1	-0.3	44.1*	-7.9	0.6
COc1ccc(CCNC(=O)C2CCC(=O)N2S(=O)(=O)c2ccc(C)cc2)cc1 (centres undefined)	-0.1	-0.8	4.8	.	-7.1	-1.5
CC1CCCCN1C(=O)COc1ccc2ccc(=O)oc2c1 (centres undefined)	0.9	-1.4	1.9	-2.2	2.9	-0.8
CC(C)c1cc(C(=O)N2CCCC(N3CCN(c4ccc(F)cc4)CC3)C2)no1 (centres undefined)	2.0	-0.8	0.0	56.8*	-0.9	-7.1
N/C(=N\OC(=O)c1ccccc1F)c1cccc([N+](=O)[O-])c1	-0.2	0.2	-0.5	.	-3.8	-0.8
N[C@@H](Cc1ccccc1)C(=O)N1CCC(C(=O)NCC(=O)NCC(=O)O)CC1	2.0	0.2	5.0	6.6	-10.5	3.0
COc1cc(OC)c(OC)cc1/C=C1/Cc2ccccc2C1=O	1.1	0.2	31.4*	0.5	-59.8	-26.5
CCOC(=O)c1c(C)oc2c1C(=O)c1ccccc1C2=O	-0.5	-0.1	-9.4	4.7	8.2	2.7
Cc1cc(Cl)ccc1OCC(=O)NNC(=O)c1ccc(=O)[nH]c1	-4.2	0.0	5.2	-1.9	-2.9	-4.5
Cc1cc(C(=O)N2CCCC(CCC(=O)N3CCN(c4ccccn4)CC3)C2)c(C)o1 (centres undefined)	2.8	0.2	-1.7	45.2*	5.6	-6.2
CC(=O)NCCc1ccc(C(=O)COC(=O)C2CCCCC2)cc1	-2.1	0.0	-1.5	-2.1	-3.1	-5.6
CC(C)(C)S(=O)(=O)c1cnc(-c2ccc(Cl)cc2)nc1N	0.0	-0.3	-6.0	-4.6	1.6	0.7

Screens as filed in PubChem.
